Published values of several laboratories.
Compare with care: the assays were run in different laboratories. pEC50, pIC50, pKi: −log10 of the molar value.
GLP1R: Glucagon-like peptide 1 receptor (GLP1R, Homo sapiens, UniProt P43220)
DRD3: D(3) dopamine receptor (DRD3, Homo sapiens, UniProt P35462)

Compound	target	read-out	action	technique	setting	endpoint	value
CC[C@H](C)[C@H](NC(=O)[C@H](Cc1ccccc1)NC(=O)[C@H](CCC(=O)O)NC(=O)[C@H](CCCCN)NC(=O)[C@H](C)NC(=O)[C@H](C)NC(=O)[C@H](CCC(N)=O)NC(=O)CNC(=O)[C@H](CCC(=O)O)NC(=O)[C@H](CC(C)C)NC(=O)[C@H](Cc1ccc(O)cc1)NC(=O)[C@H](CO)NC(=O)[C@@H](NC(=O)[C@@H](NC(=O)[C@H](CC(=O)O)NC(=O)[C@H](CO)NC(=O)[C@@H](NC(=O)[C@H](Cc1ccc(O)cc1)NC(=O)[C@@H](NC(=O)CNC(=O)[C@H](CCC(=O)O)NC(=O)[C@H](C)NC(=O)[C@@H](N)Cc1c[nH]cn1)[C@@H](C)O)[C@@H](C)O)[C@@H](C)CC)[C@@H](C)O)C(=O)N[C@@H](C)C(=O)N[C@@H](Cc1c[nH]c2ccccc12)C(=O)N[C@@H](CC(C)C)C(=O)N[C@H](C(=O)N[C@@H](CC(N)=O)C(=O)NCC(=O)N[C@@H](CCCNC(=N)N)C(=O)NCC(=O)O)C(C)C	GLP1R	reporter gene	agonist	luciferase		pEC50	9.06
CC(C)NCC1CCc2cc(CO)c([N+](=O)[O-])cc2N1 (centres unmarked)	DRD3	ligand displacement		radioligand		pIC50	5.13
CO/N=C1\C[C@]2(C[C@@H]3C[C@@H](C/C=C(\C)C[C@@H](C)/C=C/C=C4\CO[C@@H]5[C@H](O)C(C)=C[C@@H](C(=O)O3)[C@]45O)O2)O[C@H](/C(C)=C/C(C)C)[C@H]1C	Nuclear receptor subfamily 1 group I member 3 (Homo sapiens, UniProt Q14994)	reporter gene	antagonist			pIC50	4.36
C/C(N)=N\C(=N/S(=O)(=O)c1ccc(C(F)(F)F)cc1)N1C[C@H](c2ccccc2)C(c2ccc(Cl)cc2)=N1	Cannabinoid receptor 1 (Cnr1, Mus musculus, UniProt P47746)	ligand displacement		radioligand	cell membranes	pKi	8.64
CCCC[C@@H](NC(=O)[C@@H](N)Cc1c(C)cc(O)cc1C)C(=O)NCC(=O)N[C@@H](Cc1ccc(F)cc1)C(=O)N(C)CCC[C@@]1(c2ccc(F)cc2)OCc2cc(C#N)ccc21	DRD3	ligand displacement		radioligand		pKi	5.70
CC(CCc1ccc(O)cc1)NCCc1ccc(O)c(O)c1 (centres unmarked)	DRD3	ligand displacement		radioligand		pIC50	6.28
CC[C@H](C)[C@H](NC(=O)[C@H](CC(C)C)NC(=O)[C@H](Cc1c[nH]c2ccccc12)NC(=O)[C@H](CCCCN)NC(=O)[C@H](CC(C)C)NC(=O)[C@H](Cc1ccccc1)NC(=O)[C@H](CCC(=O)O)NC(=O)[C@H](CCC(N)=O)NC(=O)[C@@H](NC(=O)[C@H](C)NC(=O)[C@H](CC(C)C)NC(=O)[C@H](CC(=O)O)NC(=O)[C@H](CC(=O)O)NC(=O)[C@H](CC(C)C)NC(=O)[C@H](CC(C)C)NC(=O)[C@H](CCCCN)NC(=O)[C@H](CC(N)=O)NC(=O)[C@H](Cc1ccc(O)cc1)NC(=O)[C@H](CC(=O)O)NC(=O)[C@H](CO)NC(=O)[C@@H](NC(=O)[C@H](Cc1ccccc1)NC(=O)[C@@H](NC(=O)CNC(=O)[C@H](CC(=O)O)NC(=O)[C@H](C)NC(=O)[C@@H](N)Cc1c[nH]cn1)[C@@H](C)O)[C@@H](C)O)[C@@H](C)O)C(=O)N[C@@H](CC(N)=O)C(=O)N[C@@H](CCC(N)=O)C(=O)N[C@@H](CCCCN)C(=O)N[C@H](C(=O)N[C@H](C(=O)N[C@@H](CCC(N)=O)C(=O)O)[C@@H](C)O)C(C)C	GLP1R	reporter gene	agonist	luciferase		pEC50	8.82
CC(C)(O)[C@@H](Nc1nc(Cl)nc2c1ncn2[C@H]1[C@H](O)[C@H](O)[C@]2(CO)C[C@H]12)C1CC1	DRD3	ligand displacement		radioligand		pKi	5.87
CC(C)[C@@H]1NC(=O)[C@H](CO)NC(=O)[C@H](CO)NC(=O)[C@H](CO)N(C)C(=O)[C@H](CC(=O)O)NC(=O)[C@H](CO)NC(=O)[C@H](Cc2ccccc2)NC(=O)CSC[C@@H](C(=O)NCC(N)=O)NC(=O)[C@H](CC(N)=O)NC(=O)[C@H](CCCNC(=N)N)NC(=O)[C@H](Cc2ccc(-c3ccccc3)cc2)NC(=O)[C@H](Cc2ccc(-c3ccccc3)cc2)NC(=O)[C@H](CC(N)=O)NC(=O)[C@@H]2CCCN2C1=O	Protein Mdm4 (MDM4, Homo sapiens, UniProt O15151)	ligand displacement		TR-FRET		pIC50	6.08
CC[C@H](C)[C@H](NC(=O)[C@H](CC(=O)O)NC(=O)[C@H](CC(N)=O)NC(=O)[C@@H](NC(=O)[C@H](Cc1ccccc1)NC(=O)[C@H](CO)NC(=O)CNC(=O)[C@H](CC(=O)O)NC(=O)[C@H](C)NC(=O)[C@@H](N)Cc1c[nH]cn1)[C@@H](C)O)C(=O)N[C@@H](CC(N)=O)C(=O)N[C@@H](CCCCN)C(=O)N[C@H](C(=O)N[C@@H](CC(C)C)C(=O)N[C@@H](CC(=O)O)C(=O)N[C@H](C(=O)N[C@H](C(=O)N[C@@H](C)C(=O)N[C@@H](C)C(=O)N[C@@H](CCC(N)=O)C(=O)N[C@@H](CCC(=O)O)C(=O)N[C@@H](Cc1ccccc1)C(=O)N[C@@H](CC(C)C)C(=O)N[C@@H](CC(=O)O)C(=O)N[C@@H](Cc1c[nH]c2ccccc12)C(=O)N[C@H](C(=O)N[C@H](C(=O)N[C@@H](CC(N)=O)C(=O)N[C@H](C(=O)N[C@@H](CCC(N)=O)C(=O)N[C@H](C(=O)N[C@H](C(=O)N[C@@H](CCC(=O)O)C(=O)O)[C@@H](C)O)C(C)C)[C@@H](C)O)[C@@H](C)CC)C(C)C)[C@@H](C)CC)[C@@H](C)CC)C(C)C	GLP1R	reporter gene	agonist	luciferase		pEC50	7.52
Cc1cccc(-c2ccnc3c(C(N)=O)cnn23)c1	Toll-like receptor 8 (TLR8, Homo sapiens, UniProt Q9NR97)	reporter gene				pIC50	7.17
C[C@H]1COCCN1c1nc(NCc2cccnc2C(F)(F)F)c2cccnc2n1	A-type voltage-gated potassium channel KCND3 (KCND3, Homo sapiens, UniProt Q9UK17)	ion current	inhibitor			pIC50	< 4.48
CP(=O)(O)CCC(N)C(=O)O (racemic)	Glutamine synthetase (glnA, Escherichia coli K-12, UniProt P0A9C5)	enzyme activity	inhibitor			pKi	6.10
COc1ncccc1-c1cnn2ccc(N3CCN(C(=O)OC(C)C)CC3)nc12	Glutamate NMDA receptor; GRIN1/GRIN2B (GRIN1/GRIN2B, Homo sapiens, UniProt Q05586+Q13224)	ion current	inhibitor			pIC50	< 4.60
